Screening data deposited in PubChem by several laboratories.
Diaphorase inh: diaphorase inhibition or chemical oxidation counter-screen. diaphorase resazurin-to-resorufin fluorescence, NADH, 16 min; bacterial (C. kluyveri) enzyme, not human. inhibition, % at 20 µM. hit rate 0.69% among 190,000;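 active = primary screen inhibition at 20 µM above a set limit, cut at about 50% in these data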;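 also: plate controls were DMSO with full reaction for no effect and wells lacking NADH for full effect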
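System: Bacterial diaphorase enzyme (C. kluyveri) | Incubation: 16-min room-temperature incubation before reading | Benchmarks: No-NADH positive control and DMSO neutral control | Measured by: Resorufin fluorescence 544/590 nm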
Lmaj promast: reduces viability of Leishmania major promastigotes; inhibition, % at 10 µM; AID 1063; resazurin fluorescence viability; hit rate 9% among 200,000;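 also: promastigotes grown with compound for 44 hours at 28 °C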
WT yeast gro inh: growth inhibition of WT yeast, mitochondrial fusion screen. mitochondrial fusion phenotypic screen, WT strain. inhibition, % at 10 µM. hit rate 2.1% among 190,000. AID 1362; in the data active = inhibition above about 58%; tested in S. cerevisiae
Diaphorase act: activates diaphorase or chemically reduces, flagging diaphorase assay artifacts; Diaphorase/resazurin coupled assay, resorufin fluorescence, 16 min; stronger effect = higher value; 1 = vehicle wells, 0 = NADH-free wells; hit rate 0.005% among 190,000; activation factor at 20 µM;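 active = diaphorase activity raised at least twofold by the compound at 20 µM; inactive = activation factor below 2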
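Measured by – red resorufin fluorescence at 544/590 nm excitation/emission · Test system – Clostridium kluyveri diaphorase, purified enzyme · Incubation – reaction time 16 min, room temperature · Buffer or medium – 50 mM HEPES pH 7.4 with 4.542 mM MgCl2, 0.005% Tween 20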
G6PDH CS: inhibits Leuconostoc G6PDH, flagging false hits in G6PDH-based assays | Purified L. mesenteroides G6PDH, diaphorase/resazurin coupled fluorescence, 45 min | inhibition, % at 5 µM | hit rate 0.12% among 200,000 | AID 1020
* marks the source's active call; other numbers are inactive results. Hits are enriched below; roughly 11% of the tested compounds scored in any of these assays. Rule as the data show it, unless noted: active = inhibition above about 50%; inactive = the rest.

COc1cccc(-n2c(Cn3nc(C(F)(F)F)cc3C)n[nH]c2=S)c1 was read as Diaphorase inh 1.1, Lmaj promast -2.2, WT yeast gro inh 0.1, Diaphorase act 1 and G6PDH CS 8.1.
`CC1CCCC(C)N1c1nnc(N)s1` (centres undefined) gave Diaphorase inh 0.3, Lmaj promast -2.3, WT yeast gro inh 1.7, Diaphorase act 1 and G6PDH CS 9.8.
Screening Cc1cccc(OCCSCc2nc3ccccc3[nH]2)c1 returned Diaphorase inh 5.2, Lmaj promast 6.2, WT yeast gro inh -2.2, Diaphorase act 0.9 and G6PDH CS 3.3.
O=S1(=O)C=C(Sc2nnc(-c3ccccc3)o2)c2ccccc21 was read as Diaphorase inh 2.1, Lmaj promast 17.2, WT yeast gro inh 75.2, Diaphorase act 1 and G6PDH CS 6.8.
For N/C(=N\OC(=O)C(c1ccccc1)c1ccccc1)c1ccccn1 the results were Diaphorase inh 23.4, Lmaj promast -5.7, WT yeast gro inh 25.8, Diaphorase act 0.8 and G6PDH CS 1.8.
For CN1CCN(CCCc2c3c(cc4c2CCC4)CCC3)CC1 the results were Diaphorase inh -1.8, Lmaj promast 31.1, WT yeast gro inh 9.5, Diaphorase act 1 and G6PDH CS 8.0.
Screening CCC1(C)N=C(c2ccc3c(c2)OCO3)CC(c2ccccc2O)N1 (centres undefined) returned Diaphorase inh 12.9, Lmaj promast 95.3*, WT yeast gro inh 20.0, Diaphorase act 0.9 and G6PDH CS -4.7.
`CCOC(=O)C1(Cc2ccccc2)CCCN(Cc2ccncc2)C1` (centres undefined) gave Diaphorase inh 10.4, Lmaj promast 6.3, WT yeast gro inh -6.1, Diaphorase act 0.9 and G6PDH CS 1.9.
For COc1cc(C(=O)Nc2ccc3c(c2)Cc2cc(NC(=O)c4cc(OC)c(OC)c(OC)c4)ccc2-3)cc(OC)c1OC the results were Diaphorase inh -1.0, Lmaj promast -5.5, WT yeast gro inh -10.3, Diaphorase act 1 and G6PDH CS -49.9.
Screening COc1ccc(C(C)NC(=O)c2ccc([N+](=O)[O-])cc2)cc1OC (centres undefined) returned Diaphorase inh 16.0, Lmaj promast -10.2, WT yeast gro inh -16.7, Diaphorase act 0.8 and G6PDH CS 8.1.
CCOC(=O)C1(Cc2cccc(OC)c2)CCN(C2CCOCC2)CC1 was read as Lmaj promast 81.0*, WT yeast gro inh 2.9 and G6PDH CS -0.8.
Cc1ccc2nc(Cl)c(CN(C(=O)c3cnccn3)C3CCCCC3)cc2c1 was read as Diaphorase inh 8.0, Lmaj promast 53.1*, WT yeast gro inh 17.4, Diaphorase act 0.9 and G6PDH CS 6.0.
CCc1cccc(CC)c1NC(=O)c1cc(CN2C(=O)c3ccccc3C2=O)ccc1OC was read as Diaphorase inh 18.9, Lmaj promast 88.1*, WT yeast gro inh 25.0, Diaphorase act 0.8 and G6PDH CS -1.0.
For CCN(CC)CCCN(C(=O)c1ccco1)c1nc(-c2ccc(C)cc2)cs1 the results were Diaphorase inh 9.3, Lmaj promast 71.7*, WT yeast gro inh 10.6, Diaphorase act 0.9 and G6PDH CS 4.1.
COc1ccc(/C=c2\s/c(=C(/C#N)C(=O)NCc3ccco3)n(-c3ccccc3)c2=O)cc1 was read as Diaphorase inh 13.8, Lmaj promast 61.9*, WT yeast gro inh 3.7, Diaphorase act 0.9 and G6PDH CS 12.9.
O=C(NCc1ccccc1)c1cccc(COc2cc(Cl)ccc2Cl)c1 was read as Diaphorase inh 20.8, Lmaj promast -1.1, WT yeast gro inh -12.9, Diaphorase act 0.8 and G6PDH CS -31.9.
Screening CCN1C/C(=C\c2cccc([N+](=O)[O-])c2)C(=O)/C(=C/c2cccc([N+](=O)[O-])c2)C1 returned Diaphorase inh 2.5, Lmaj promast 100.5*, WT yeast gro inh 64.9*, Diaphorase act 1 and G6PDH CS 3.7.
Screening Fc1cccc(Cn2cc(C(=S)N3CCCCC3)c3ccccc32)c1 returned Diaphorase inh 14.8, Lmaj promast 2.7, WT yeast gro inh 75.8*, Diaphorase act 0.9 and G6PDH CS 14.1.
Screening C/C(=N/NC(N)=S)c1ccccc1[N+](=O)[O-] returned Diaphorase inh 30.7, Lmaj promast -1.3, WT yeast gro inh 1.7, Diaphorase act 0.7 and G6PDH CS 6.0.
`COc1c(C)cccc1C(=O)Nc1ccc(N2CCN(S(C)(=O)=O)CC2)cc1` gave Diaphorase inh 5.4, Lmaj promast -0.8, WT yeast gro inh -3.4, Diaphorase act 0.9 and G6PDH CS 1.4.
